Compound activity deposited in PubChem by several laboratories.
MEKK3 PB1 HTS: MEKK3-MEK5 PB1 interaction, increase or decrease | binding response (% of control), % at 10 µM | Q99759 | bead-based flow cytometry, Alexa488-MEK5 binding to MEKK3; actives lie on both sides; 0 = blocked by unlabeled MEK5, 100 = vehicle | 1.4% of 290,000 active;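 active = binding response more than 3 SD above or below the average of its plate-row segment, actives on both sides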;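 note: Alexa488 bead fluorescence after subtracting the streptavidin-only scavenger bead signal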
Target sequence (Q99759 whole entry, looked up): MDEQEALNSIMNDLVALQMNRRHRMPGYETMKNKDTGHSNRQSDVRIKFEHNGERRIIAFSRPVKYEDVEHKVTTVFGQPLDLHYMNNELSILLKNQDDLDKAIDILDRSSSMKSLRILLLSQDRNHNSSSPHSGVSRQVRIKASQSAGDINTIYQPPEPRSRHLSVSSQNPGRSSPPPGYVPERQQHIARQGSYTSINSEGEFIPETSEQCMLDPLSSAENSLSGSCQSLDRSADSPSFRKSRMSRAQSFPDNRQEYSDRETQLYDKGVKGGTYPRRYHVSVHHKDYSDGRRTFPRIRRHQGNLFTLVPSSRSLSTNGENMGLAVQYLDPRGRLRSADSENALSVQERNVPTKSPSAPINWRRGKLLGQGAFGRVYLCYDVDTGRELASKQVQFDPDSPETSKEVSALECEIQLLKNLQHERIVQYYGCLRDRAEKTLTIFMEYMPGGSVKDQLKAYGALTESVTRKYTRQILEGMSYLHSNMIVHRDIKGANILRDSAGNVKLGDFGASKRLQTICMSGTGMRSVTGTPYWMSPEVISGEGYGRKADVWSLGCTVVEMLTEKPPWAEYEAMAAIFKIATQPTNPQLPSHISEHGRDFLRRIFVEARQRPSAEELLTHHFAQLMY
Rce1 inh: inhibitors of yeast Ras-converting enzyme; Q03530; yeast membranes, quenched prenylated peptide cleavage fluorescence; calls only; 0.27% of 290,000 active; AID 2563;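 active = fall in fluorescence gain of 50% or more versus controls, with final raw signal at or below 3038400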;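 note: plate controls were neutral control wells for no effect and wells lacking membranes for full effect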
T cell modulator: T cell immune modulators affecting CD8 T cell-vesicle binding | 0.068% of 330,000 active | 2C CD8+ T cell-vesicle binding, flow cytometry; stronger effect = lower value | AID 2052 | response (vesicle binding), % at 7 µM;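 active = response, share of CD8 T cells binding vesicles, and their 90th percentile fluorescence all below set limits, cut at about 80% in these data, passing the limit was not always enough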;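 note: values below 100% mean blocked vesicle binding to the CD8+ T cells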
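Benchmarks: naked versus QL9-loaded vesicles / Assay system: purified 2C TCR transgenic mouse naive CD8+ T cells / Technique: high-throughput flow cytometry with anti-B7-1 and anti-CD8 staining / Timing: Cell–vesicle co-incubation 1.5 h at 37 °C, staining 20 min on ice / Read-out: percent CD8+ FL2 mean versus row control / Probe or stimulus: QL9-loaded Drosophila micro-vesicles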
MEKK2mut PB1 HTS: signal of MEK5 binding to mutant human MEKK2 PB1 domain; bead flow cytometry, Alexa488-MEK5 binding to MEKK2 mutant; 0.35% of 290,000 active; percent response, % at 10 µM; in the data active = percent response above about 24%, passing the limit was not always enough
MEKK2wt PB1 HTS: raises or lowers MEK5 binding to wildtype human MEKK2 PB1 domain | Q9Y2U5 | bead flow cytometry, Alexa488-MEK5 binding to MEKK2 WT; actives lie on both sides | binding response (% of control), % at 10 µM | 1.1% of 290,000 active; in the data active = binding response below about 67% or above about 130%
UCH37 DUB inh: inhibitors of human deubiquitinating enzyme UCH37; purified proteasome/UCH37, Ub-AMC cleavage fluorescence; inhibition, % (no concentration beside the values); 0.33% of 330,000 active;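 active = mean inhibition over replicate wells above about 20%, limit read from the data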;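 note: 0% = compound-free wells with enzyme and 100% = wells lacking proteasome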
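Material: Human UCH37 enzyme supplied as purified proteasome complex | Schedule: 30 min preincubation with enzyme, 25 min cleavage at room temperature | Detection: AMC fluorescence 355/460 nm | Measure: % inhibition of Ub-AMC cleavage fluorescence | Controls: Wells without proteasome as full block, compound-free enzyme plus substrate as uninhibited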
The depositor's hits bear a star; i = inactive; . = no result given; + = active, no number; [ ] = dose if it differs, or a comment. Compounds with a hit are over-represented: about 2.5% of the library has one in this group of screens.

SMILES	MEKK3 PB1 HTS	Rce1 inh	T cell modulator	MEKK2mut PB1 HTS	MEKK2wt PB1 HTS	UCH37 DUB inh
Cc1cc(C)nc(NC(=NCCc2c[nH]c3ccccc23)NC(=O)Nc2ccc(Cl)c(Cl)c2)n1	109.0	i	960.8	47.0	49.0*	5.9
COc1ccc(OCC(=O)NN=C(CCC(=O)O)c2cccs2)cc1	.	.	.	.	.	2.8
COc1ccc(-c2cc(C(F)(F)F)nc(SCC(=O)NCc3cnn(C)c3C)n2)cc1OC	107.0	+	212.6	3.0	103.0	-37.6
CC[N+](C)(C)CC/C=C1/c2ccccc2Sc2ccc(Cl)cc21	104.0	i	453.9	5.0	111.0	1.5
Cc1cc(N)c2cc(NC(=O)/C=C/c3ccccc3Cl)ccc2n1	104.0	+	289.4	117.0*	252.0*	10.2
Cc1n[nH]c(=O)nc1NN=Cc1ccc(O)c([N+](=O)[O-])c1	.	.	.	.	.	20.9*
N#CC1=C(N)NC(SCc2ccccc2)=C(C#N)C12CCCC2	94.0	i	208.4	-3.0	91.0	20.7*
CC(Cc1ccccc1)=NNC(=O)CNC(=O)COc1ccccc1	.	.	.	.	.	1.8
CCN(CC)CCNC(=O)c1cc2c(=O)n(C)c3ccccc3c2s1	101.0	+	225.0	1.0	106.0	.
O=C(CNS(=O)(=O)c1ccc2ccccc2c1)OCC(=O)c1ccc(Br)s1	98.0	i	932.0	-1.0	94.0	2.9
O=C(N/N=C/c1ccncc1)c1cccc(NC(=O)c2ccc(Cl)cc2)c1	54.0*[inhibitor]	i	460.6	-3.0	66.0	.
CCOC(=O)c1c(S(=O)(=O)N(C)Cc2ccco2)c(C)n(C)c1C	30.0*[inhibitor]	i	245.9	-53.0	43.0*[inhibitor]	1.1
CN1\C(=C/C=C/C=C/C=[N+](C)C)C(C)(C)c2ccccc21	89.0	i	.	-23.0	-3.0*	8.3
COc1ccc(-n2nc(C(=O)NCC(=O)N(C)Cc3ccccc3)c3ccccc3c2=O)cc1	99.0	+	356.4	-2.0	99.0	-5.6
COc1ccc2cc(OC)c(C(=O)N3CCOCC3)cc2c1	100.0	i	305.8	2.0	-7.0*	-223.4
CN1CCN(NC(=S)NC2CCCC2)CC1	99.0	i	154.3	-8.0	95.0	-0.2
CCC(C(=O)O)N1C(=O)/C(=C/c2cccn2C)SC1=S (stereo not drawn)	99.0	.	303.9	-2.0	99.0	23.4*
Cc1cc(C)c2cc(CN(CCN3CCCC3)C(=O)Nc3ccc(F)cc3)c(=O)[nH]c2c1	105.0	i	463.7	18.0	126.0	-1.4
CCOC(=O)c1c(-c2ccc(-c3ccccc3)cc2)csc1NC(=O)c1cccc(N2C(=O)CCC2=O)c1	101.0	i	347.2	12.0	106.0	-37.7
CCN(CC)CCNCc1cc(Cl)ccc1OCc1ccccc1F	98.0	i	i	15.0	143.0	4.0
Fc1ccccc1C=NNC(=S)Nc1ccc(Cl)cc1Cl	.	.	.	.	.	3.0
CCn1cc(CN2CCCC(C(=O)Nc3ccc(-c4nc5ccccc5[nH]4)cc3)C2)c(C)n1 (stereo not drawn)	102.0	.	210.5	11.0	124.0	-0.9
O=C(COC(=O)C1CC2C=CC1C2)NCc1ccc(F)cc1 (stereo not drawn)	107.0	i	54.8*	4.0	105.0	0.6
Cn1cccc1/C=C1/SC(=S)N(CC(=O)O)C1=O	92.0	i	447.3	-3.0	96.0	22.9*
C=CCNc1oc(/C=C/c2ccccc2)nc1C#N	84.0	+	487.1	-6.0	84.0	i
SMILES	MEKK3 PB1 HTS	Rce1 inh	T cell modulator	MEKK2mut PB1 HTS	MEKK2wt PB1 HTS	UCH37 DUB inh
O=C(NN=Cc1ccco1)c1cc(-c2ccc(Cl)s2)[nH]n1	.	.	.	.	.	3.2
COc1cccc2cc(C(=O)NCC3CCCO3)c(=O)oc12 (stereo not drawn)	.	i	263.5	.	.	-4.8
CC(=NNC(=S)NC1CCCCC1)c1ccc(Cl)c(Cl)c1	.	.	.	.	.	1.5
CC(=O)N(C)c1ccc(NC(=O)/C=C/c2ccccc2Cl)cc1	106.0	+	312.2	14.0	105.0	7.5
COc1ccc(C)cc1NC(=O)CN1C(=O)COc2ccc(S(=O)(=O)N3CCCCCC3)cc21	107.0	i	375.0	8.0	100.0	6.6
COc1ccc(C2NC(C(=O)O)Cc3c2[nH]c2ccccc32)cc1CN1CCN(c2ccc(F)cc2)CC1 (stereo not drawn)	93.0	i	i	5.0	120.0	-4.1
